Laboratory results taken from ChEMBL document CHEMBL4382246, “Synthesis, biological evaluation, and molecular docking investigation of 3-amidoindoles as potent tubulin polymerization inhibitors” (Eur J Med Chem, 2019).
Activity calls are given as the source filed them. The calls are words filed in the database; no cut-off is given here.

How the values were obtained:
MCF7 = test: Cytotoxicity against human MCF7 cells after 72 hrs by MTT assay; type: functional, cell-based; conditions: MCF7, 72 h
Outline: (§1)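 Lines kept in RPMI-1640 with 10% FBS. Cells were seeded at 2×10³ per well and allowed to attach for 24 h at 37 °C. Medium was then replaced with medium holding serial dilutions from 100 mM DMSO stocks, with 0.1% DMSO as negative control, for 72 h at 37 °C. […] IC50 was fitted from the concentration series as the mean ± SD of three independent experiments run in duplicate.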

MDA-MB-231 = test: Cytotoxicity against human MDA-MB-231 cells after 72 hrs by MTT assay; type: functional, cell-based; conditions: MDA-MB-231, 72 h; outline: as §1
BT-549 [1] = test: Cytotoxicity against human BT549 cells after 72 hrs by MTT assay; type: functional, cell-based; conditions: BT-549, 72 h; outline: as §1
T47D = test: Cytotoxicity against human T47D cells after 72 hrs by MTT assay; type: functional, cell-based; outline: as §1
MDA-MB-468 = test: Cytotoxicity against human MDA-MB-468 cells after 72 hrs by MTT assay; type: functional, cell-based; conditions: MDA-MB-468, 72 h; outline: as §1
Hs-578T = test: Cytotoxicity against human Hs578T cells after 72 hrs by MTT assay; type: functional, cell-based; outline: as §1
BT-549 [2] = test: Cell cycle arrest in human BT549 cells assessed as accumulation of cells at G0/G1 phase at 2 uM after 24 hrs by propidium iodide staining-based flow cytometric analysis (reference value: 65.28%); type: functional
BT-549 [3] = test: Cell cycle arrest in human BT549 cells assessed as accumulation of cells at S phase at 2 uM after 24 hrs by propidium iodide staining-based flow cytometric analysis (reference value: 25.84%); type: functional
BT-549 [4] = test: Cell cycle arrest in human BT549 cells assessed as accumulation of cells at G2/M phase at 2 uM after 24 hrs by propidium iodide staining-based flow cytometric analysis (reference value: 8.88%); type: functional
BT-549 [5] = test: Cell cycle arrest in human BT549 cells assessed as accumulation of cells at G0/G1 phase at 4 uM after 24 hrs by propidium iodide staining-based flow cytometric analysis (reference value: 65.28%); type: functional
BT-549 [6] = test: Cell cycle arrest in human BT549 cells assessed as accumulation of cells at S phase at 4 uM after 24 hrs by propidium iodide staining-based flow cytometric analysis (reference value: 25.84%); type: functional
BT-549 [7] = test: Cell cycle arrest in human BT549 cells assessed as accumulation of cells at G2/M phase at 4 uM after 24 hrs by propidium iodide staining-based flow cytometric analysis (reference value: 8.88%); type: functional
BT-549 [8] = test: Cell cycle arrest in human BT549 cells assessed as accumulation of cells at G0/G1 phase at 8 uM after 24 hrs by propidium iodide staining-based flow cytometric analysis (reference value: 65.28%); type: functional
BT-549 [9] = test: Cell cycle arrest in human BT549 cells assessed as accumulation of cells at S phase at 8 uM after 24 hrs by propidium iodide staining-based flow cytometric analysis (reference value: 25.84%); type: functional
BT-549 [10] = test: Cell cycle arrest in human BT549 cells assessed as accumulation of cells at G2/M phase at 8 uM after 24 hrs by propidium iodide staining-based flow cytometric analysis (reference value: 8.88%); type: functional
BT-549 [11] = test: Cell cycle arrest in human BT549 cells after 24 hrs by propidium iodide staining-based flow cytometric analysis; type: functional
[12] = target: T1, Tubulin alpha (Homo sapiens) (UniProt P0DPH7+P68366+Q71U36+P68363+Q9BQE3+Q6PEY2+A6NHL2+Q9NY65); test: Disruption of alpha-tubulin in human BT549 cells at 10 uM after 6 hrs by FITC/DAPI staining-based confocal microscopic analysis; type: cell-based
Outline: (§2)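 BT549 cells (2×10⁴ per well) were attached overnight on glass coverslips, then exposed to 10 or 20 µM, or to 0.1% DMSO, for 6 h. Cells were fixed in 4% paraformaldehyde, permeabilized with 0.1% Triton X-100 and blocked in 5% BSA for 60 min. Primary antibodies were α-tubulin mouse and β-tubulin rabbit monoclonals, applied overnight at 4 °C. Secondaries were FITC anti-mouse and Alexa Fluor 555 anti-rabbit, with DAPI for nuclei, and cells were imaged by laser scanning confocal microscopy.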

[13] = target: T2, Tubulin beta (Homo sapiens) (UniProt P68371+Q9H4B7+Q13509+P04350+Q3ZCM7+P07437+Q13885+Q9BVA1+Q9BUF5+A6NNZ2); test: Disruption of beta-tubulin in human BT549 cells at 10 uM after 6 hrs by FITC/DAPI staining-based confocal microscopic analysis; type: cell-based; outline: as §2
[14] = target: T1, Tubulin alpha (Homo sapiens); test: Disruption of alpha-tubulin in human BT549 cells assessed as loss of cellular structure at 10 uM after 6 hrs by FITC/DAPI staining-based confocal microscopic analysis; type: cell-based; outline: as §2
[15] = target: T1, Tubulin alpha (Homo sapiens); test: Disruption of alpha-tubulin in human BT549 cells assessed as formation of cellular rounding at 10 uM after 6 hrs by FITC/DAPI staining-based confocal microscopic analysis; type: cell-based; outline: as §2
[16] = target: T2, Tubulin beta (Homo sapiens); test: Disruption of beta-tubulin in human BT549 cells assessed as loss of cellular structure at 10 uM after 6 hrs by FITC/DAPI staining-based confocal microscopic analysis; type: cell-based; outline: as §2
[17] = target: T2, Tubulin beta (Homo sapiens); test: Disruption of beta-tubulin in human BT549 cells assessed as formation of cellular rounding at 10 uM after 6 hrs by FITC/DAPI staining-based confocal microscopic analysis; type: cell-based; outline: as §2
[18] = target: T1, Tubulin alpha (Homo sapiens); test: Disruption of alpha-tubulin in human BT549 cells assessed as short microtubule at 20 uM after 6 hrs by FITC/DAPI staining-based confocal microscopic analysis; type: cell-based; outline: as §2
[19] = target: T1, Tubulin alpha (Homo sapiens); test: Disruption of alpha-tubulin in human BT549 cells assessed as round cell shape at 20 uM after 6 hrs by FITC/DAPI staining-based confocal microscopic analysis; outline: as §2
[20] = target: T1, Tubulin alpha (Homo sapiens); test: Disruption of alpha-tubulin in human BT549 cells assessed as wrapped microtubule at 20 uM after 6 hrs by FITC/DAPI staining-based confocal microscopic analysis; type: cell-based; outline: as §2
[21] = target: T2, Tubulin beta (Homo sapiens); test: Disruption of beta-tubulin in human BT549 cells assessed as short microtubule at 20 uM after 6 hrs by FITC/DAPI staining-based confocal microscopic analysis; type: cell-based; outline: as §2
[22] = target: T2, Tubulin beta (Homo sapiens); test: Disruption of beta-tubulin in human BT549 cells assessed as round cell shape at 20 uM after 6 hrs by FITC/DAPI staining-based confocal microscopic analysis; outline: as §2
Tubulin (Sus scrofa) = Tubulin (Sus scrofa) (UniProt P02554+P02550); test: Inhibition of pig brain tubulin polymerization at 10 uM by spectrophotometric analysis relative to control
Tubulin (Sus scrofa), sequence (P02550 whole entry, looked up): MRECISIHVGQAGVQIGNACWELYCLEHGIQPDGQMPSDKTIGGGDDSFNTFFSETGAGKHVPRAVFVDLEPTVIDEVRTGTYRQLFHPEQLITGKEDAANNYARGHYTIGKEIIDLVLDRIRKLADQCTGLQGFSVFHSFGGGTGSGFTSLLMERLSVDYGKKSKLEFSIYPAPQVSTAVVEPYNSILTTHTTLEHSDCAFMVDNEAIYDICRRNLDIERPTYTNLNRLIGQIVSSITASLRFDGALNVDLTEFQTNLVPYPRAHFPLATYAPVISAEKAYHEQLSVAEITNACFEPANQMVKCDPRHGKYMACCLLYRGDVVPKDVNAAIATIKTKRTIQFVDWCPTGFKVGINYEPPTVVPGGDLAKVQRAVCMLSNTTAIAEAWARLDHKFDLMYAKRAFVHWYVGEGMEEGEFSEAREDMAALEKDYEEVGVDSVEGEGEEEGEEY
Tubulin (Sus scrofa), sequence (P02554 whole entry, looked up): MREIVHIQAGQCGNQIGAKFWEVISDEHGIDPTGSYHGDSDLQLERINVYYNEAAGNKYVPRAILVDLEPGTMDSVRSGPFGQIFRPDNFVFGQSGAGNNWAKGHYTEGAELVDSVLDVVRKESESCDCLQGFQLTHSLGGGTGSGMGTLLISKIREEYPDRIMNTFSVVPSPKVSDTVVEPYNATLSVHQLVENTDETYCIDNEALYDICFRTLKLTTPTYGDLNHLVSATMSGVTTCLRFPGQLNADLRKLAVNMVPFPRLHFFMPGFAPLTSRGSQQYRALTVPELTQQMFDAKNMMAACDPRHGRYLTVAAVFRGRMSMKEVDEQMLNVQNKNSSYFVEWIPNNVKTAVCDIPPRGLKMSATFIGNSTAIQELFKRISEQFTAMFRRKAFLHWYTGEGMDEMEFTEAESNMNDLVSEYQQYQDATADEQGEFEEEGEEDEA
Outline: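 Tubulin polymerization inhibition was measured with compounds at a final concentration of 10 µM.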

Tubulin = Tubulin (Sus scrofa, UniProt P02554+P02550); test: Inhibition of pig brain tubulin polymerization by spectrophotometric analysis
[23] = target: T2, Tubulin beta (Homo sapiens); test: Disruption of beta-tubulin in human BT549 cells assessed as wrapped microtubule at 20 uM after 6 hrs by DAPI staining-based confocal microscopic analysis

## COc1cc(C(=O)Nc2c(C(=O)c3ccc(Cl)cc3)[nH]c3cc(Cl)ccc23)cc(OC)c1OC
MCF7
  IC50: 10.9 µM
MDA-MB-231
  IC50: 6.43 µM
BT-549 [1]
  IC50: 3.17 µM
T47D
  IC50: 0.04 µM
MDA-MB-468
  IC50: 7.92 µM
Hs-578T
  IC50: > 100 µM
BT-549 [2]
  Activity: 32.1%
BT-549 [3]
  Activity: 41.6%
BT-549 [4]
  Activity: 26.29%
BT-549 [5]
  Activity: 31.07%
BT-549 [6]
  Activity: 33.01%
BT-549 [7]
  Activity: 35.92%
BT-549 [8]
  Activity: 19.76%
BT-549 [9]
  Activity: 23.66%
BT-549 [10]
  Activity: 56.58%
BT-549 [11]
  Activity: Dose-dependent effect
[12]
  Activity: Active
[13]
  Activity: Active
[14]
  Activity: Active
[15]
  Activity: Active
[16]
  Activity: Active
[17]
  Activity: Active
[18]
  Activity: Active
[19]
  Activity: Active
[20]
  Activity: Active
[21]
  Activity: Active
[22]
  Activity: Active
Tubulin (Sus scrofa)
  inhibition: 59%
Tubulin
  IC50: 9.5 µM
[23]
  Activity: Active
